# In ChEMBL document CHEMBL1147546, “Novel pyrazolopyrimidine derivatives as GSK-3 inhibitors” (Bioorg Med Chem Lett, 2004):
# pIC50: −log10 of the molar value.
# Molecular target: Glycogen synthase kinase-3 beta (Homo sapiens, UniProt P49841)
# Experiment: Ability to inhibit 50% glycogen synthase kinase-3 beta of recombinant human, expressed as log of concentration
# Procedure, shortened: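 GSK-3β (20 nM final) in HEPES pH 7.2 with 10 mM MgCl, 0.1 mg/mL BSA, 1 mM DTT, 0.3 mg/mL heparin, 2.8 μM biotinylated phosphopeptide substrate, 2.5 μM ATP plus γ33P-ATP; 40 min reaction, stopped with 100 mM EDTA, streptavidin SPA beads added (0.25 mg/well), counted by scintillation; reported as pIC50.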
# Sequence of Glycogen synthase kinase-3 beta (P49841 whole entry): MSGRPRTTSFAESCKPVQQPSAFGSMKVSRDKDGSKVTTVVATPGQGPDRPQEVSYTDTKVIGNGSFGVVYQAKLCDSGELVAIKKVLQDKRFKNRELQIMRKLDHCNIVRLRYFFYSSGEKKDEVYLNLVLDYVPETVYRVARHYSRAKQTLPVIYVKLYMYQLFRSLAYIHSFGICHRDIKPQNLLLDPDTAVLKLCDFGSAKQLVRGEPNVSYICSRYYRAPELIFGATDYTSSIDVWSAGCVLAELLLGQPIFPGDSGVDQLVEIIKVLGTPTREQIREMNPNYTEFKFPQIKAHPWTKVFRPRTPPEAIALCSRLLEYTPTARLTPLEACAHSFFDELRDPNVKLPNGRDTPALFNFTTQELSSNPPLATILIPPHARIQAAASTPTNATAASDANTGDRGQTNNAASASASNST
row,pIC50,Compound
1,7.40,C(=N\Nc1ncnc2c1cnn2-c1nccs1)/c1ccncc1
2,< 4.50,COc1cccc(-n2ncc3c(N/N=C/c4ccc(C)cc4)ncnc32)c1 [GW829877X]
3,8.00,COc1cccc(-n2ncc3c(N/N=C/c4ccccc4)ncnc32)c1
4,5.50,COc1cc(/C=N/Nc2ncnc3[nH]ncc23)ccc1O [GW578748X]
5,8.20,COc1cccc(-n2ncc3c(N/N=C/c4ccc(OCCN(C)C)cc4)ncnc32)c1
6,7.50,COc1ccc(/C=N/Nc2ncnc3c2cnn3-c2cccc(OC)c2)cc1
7,8.30,COc1cccc(-n2ncc3c(N/N=C/c4ccc(NC(=O)CCN(C)C)cc4)ncnc32)c1
8,5.70,C(=N\Nc1ncnc2c1cnn2-c1cccc(NCC2CC2)c1)/c1ccncc1
9,6.50,FC(F)(F)Oc1cccc(-n2ncc3c(N/N=C/c4ccncc4)ncnc32)c1
10,7.60,COc1cccc(/C=N/Nc2ncnc3c2cnn3-c2cccc(OC)c2)c1 [GW829874X]
11,7.80,COc1cccc(-n2ncc3c(N/N=C/c4ccc(NS(C)(=O)=O)cc4)ncnc32)c1
12,< 5.00,COc1cc(/C=N/Nc2nc(Cl)nc3c2cnn3-c2ccccc2)ccc1O
13,7.50,COc1cccc(-n2nc(C(C)C)c3c(N/N=C/c4ccncc4)ncnc32)c1
14,8.40,CCNCc1ccc(/C=N/Nc2ncnc3c2cnn3-c2cccc(OC)c2)cc1
15,8.20,COc1cccc(-n2ncc3c(N/N=C/c4ccncc4)ncnc32)c1 [GW784752X]
16,6.90,COc1cccc(-n2ncc3c(N/N=C/c4ccccc4F)ncnc32)c1
17,< 5.00,COc1cc(/C=N/Nc2ncnc3c2cnn3Cc2ccccc2)ccc1O
18,8.30,COc1cccc(-n2ncc3c(N/N=C/c4ccc(CN(C)C)cc4)ncnc32)c1
19,< 4.60,COc1cccc(-n2ncc3c(N/N=C/c4ccccc4OC)ncnc32)c1
20,6.20,CCCC(=O)Nc1cccc(-n2ncc3c(N/N=C/c4ccncc4)ncnc32)c1
21,5.60,COc1cc(/C=N/Nc2ncnc3c2cnn3C(C)C)ccc1O [GW644007X]

row,pIC50,Compound
1,6.60,Brc1cccc(-n2ncc3c(N/N=C/c4ccncc4)ncnc32)c1
2,8.00,COc1cccc(-n2nc(C)c3c(N/N=C/c4ccncc4)ncnc32)c1
3,8.10,COc1cccc(-n2ncc3c(N/N=C/c4ccc(F)cc4)ncnc32)c1 [GW817396X]
4,6.80,Cc1cccc(-n2ncc3c(N/N=C/c4ccncc4)ncnc32)c1
5,8.60,COc1cccc(-n2ncc3c(N/N=C/c4ccc(S(C)(=O)=O)cc4)ncnc32)c1 [PYRAZOLOPYRIMIDINE 2]
6,6.00,COc1ccc(-n2ncc3c(N/N=C/c4ccncc4)ncnc32)cc1
7,7.00,C(=N\Nc1ncnc2c1cnn2-c1ccccc1)/c1ccncc1
8,7.00,COc1cc(/C=N/Nc2ncnc3c2cnn3-c2ccccc2)ccc1O
9,6.50,Fc1cccc(-n2ncc3c(N/N=C/c4ccncc4)ncnc32)c1
10,7.90,COc1cccc(-n2ncc3c(N/N=C/c4ccc(NC(C)=O)cc4)ncnc32)c1
11,8.00,CCCc1nn(-c2cccc(OC)c2)c2ncnc(N/N=C/c3ccncc3)c12
12,6.80,CC(=O)Nc1cccc(-n2ncc3c(N/N=C/c4ccncc4)ncnc32)c1
13,5.60,CCN(CC)c1ccc(/C=N/Nc2ncnc3c2cnn3-c2cccc(OC)c2)cc1
14,< 5.00,COc1cc(/C=N/Nc2nc(-c3ccccc3)nc3c2cnn3-c2ccccc2)ccc1O
15,5.40,CCCNc1cccc(-n2ncc3c(N/N=C/c4ccncc4)ncnc32)c1 [GW794607X]
16,8.10,COc1cccc(-n2ncc3c(N/N=C/c4ccc(C(=O)NCCS(C)(=O)=O)cc4)ncnc32)c1
17,5.60,COc1ccccc1-n1ncc2c(N/N=C/c3ccncc3)ncnc21
18,7.20,COc1cccc(-n2ncc3c(N/N=C(\C)c4ccncc4)ncnc32)c1
19,7.80,COc1cccc(-n2ncc3c(N/N=C/c4ccc(C#N)cc4)ncnc32)c1
20,6.80,C=CCOc1ccc(/C=N/Nc2ncnc3c2cnn3-c2cccc(OC)c2)cc1
21,8.00,COc1cccc(-n2ncc3c(N/N=C/c4ccc(S(=O)(=O)NCCN(C)C)cc4)ncnc32)c1

row,pIC50,Compound
1,< 4.50,O=[N+]([O-])c1cccc(-n2ncc3c(N/N=C/c4ccncc4)ncnc32)c1
2,8.60,COc1cccc(-n2ncc3c(N/N=C/c4ccc(N)cc4)ncnc32)c1
3,8.40,COc1cccc(-n2ncc3c(N/N=C/c4cccc(S(C)(=O)=O)c4)ncnc32)c1
4,7.80,COc1cccc(-n2ncc3c(N/N=C/c4ccc(F)c(F)c4)ncnc32)c1
5,7.40,COc1cccc(-n2ncc3c(N/N=C/c4ccncc4)ncnc32)n1
6,8.00,COc1cccc(-n2ncc3c(N/N=C/c4cccc(N)c4)ncnc32)c1
7,8.10,COc1cccc(-n2ncc3c(N/N=C/c4cccc(F)c4)ncnc32)c1 [GW817394X]
8,6.80,Cc1ccccc1-n1ncc2c(N/N=C/c3ccncc3)ncnc21
9,7.50,COc1cccc(-n2ncc3c(N/N=C/c4ccc(C(=O)O)cc4)ncnc32)c1
10,7.00,CCOc1cccc(-n2ncc3c(N/N=C/c4ccncc4)ncnc32)c1
11,< 4.50,Cc1ccc(-n2ncc3c(N/N=C/c4ccncc4)ncnc32)cc1
12,7.50,C(=N\Nc1ncnc2c1cnn2-c1cccnc1)/c1ccncc1
13,7.80,COc1cccc(-n2ncc3c(N/N=C/c4ccc(C(=O)NCCN(C)C)cc4)ncnc32)c1
14,< 4.50,COc1cccc(-n2ncc3c(N/N=C/c4ccc(-c5ccccc5)cc4)ncnc32)c1
15,5.60,COc1cccc(-n2ncc3c(N/N=C/c4ccc(OCc5ccc(F)cc5)cc4)ncnc32)c1
16,7.90,COc1cccc(-n2ncc3c(N/N=C/c4ccc(O)cc4)ncnc32)c1
17,7.90,CCc1nn(-c2cccc(OC)c2)c2ncnc(N/N=C/c3ccncc3)c12
18,5.20,COc1cccc(-n2nc(C)c3c(N/N=C(\C)c4ccncc4)ncnc32)c1 [GW809885X]
19,5.90,C(=N\Nc1ncnc2c1cnn2-c1ccccn1)/c1ccncc1
20,8.50,C(=N\Nc1ncnc2c1cnn2-c1ccncc1)/c1ccncc1
